Experimental data as given in paper PMC3397136 (Amino Acids, 2011).
Where “and” joins values, the source holds several entries; their conditions need not be identical. Equal entries are not always repeated. Where two headings read alike, the source gives them in different places. Positions of bridges follow the written chain, without caps; N, C: chain ends. No end group written: not given here.

Legend:
strips of rat uterus [1] = format: cell-based; settings: for anti-oxytocic potency, times less potent than the mother compound III: in vitro uterus test
Outline: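 Wistar rats were brought into estrus by estrogen injection 48 h before use. After decapitation, uterine horns were cut longitudinally and mounted in an organ bath without Mg2+, and isometric contraction height was recorded. Oxytocin standard, with or without test compound, or test compound alone was dosed cumulatively in doubling concentrations at 1 min intervals until maximal response. Results are agonist IU/mg or antagonist pA2, using uteri from 3–5 rats, mean ± SEM.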

[2] = test system: arterial blood pressure (pressor response to AVP); experiment: vasopressor test in phenoxybenzamine-treated male rats under urethane anesthesia; format: in vivo, rat; settings: for Pressor IU/mg or pA2 (0 = no activity): 0 means no activity up to the dose of 0.15 mg/kg of experimental animal; for pressor activity (in words) / Pressor pA2 (antagonist): rat; for pressor activity (in words): in vivo; for Pressor pA2 (antagonist): i.v., antagonist 1 min before AVP
Outline: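 Male Wistar rats were pretreated with phenoxybenzamine and anesthetized with urethane, and arterial blood pressure was recorded. AVP standard was given as single femoral-vein injections to build dose–response curves with and without antagonist, which was given 1 min earlier. Results are IU/mg for agonists or pA2 for antagonists, with distribution volume taken as 67 ml/kg. Inactivity means no response up to 0.15 mg/kg. 3–5 experiments, mean ± SEM.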

[3] = test system: conscious male rats (antidiuresis); experiment: antidiuretic test on conscious male rats; format: in vivo, rat; settings: for Antidiuretic IU/mg: single value given, no level given; for Antidiuretic IU/mg (200 min): level t1/2 200 min (in parentheses); for Antidiuretic IU/mg (200 min) / Antidiuretic IU/mg 60 min: s.c., AVP taken as 465 IU/mg; for Antidiuretic IU/mg 60 min: threshold level t1/2 60 min; for antidiuretic activity (in words): rat, in vivo
Outline: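 Fasted (16 h) conscious male Wistar rats given a tap-water load of 4% body weight by stomach catheter. Test compound or saline was then injected s.c. (0.001–100 nmol/kg), and urine was collected for 5 h in metabolic cages. The half-excretion time t1/2 was plotted against dose. […] Groups were 4–5 rats, with 2–3 independent days per dose.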

strips of rat uterus [4] = settings: cited from earlier work
[5] = test system: arterial blood pressure (pressor response to AVP); settings: cited from earlier work
[6] = test system: conscious male rats (antidiuresis); settings: cited from earlier work; for Antidiuretic IU/mg (200 min): 200 min level; for Antidiuretic IU/mg 60 min: threshold level 60 min; for Antidiuretic IU/mg: single value, ref Lebl (1987)
[7] = rat uterus strips, no Mg2+, average ± SEM, n = 3–5
[8] = ref Melin et al. (1986), Manning et al. (1995)

Substance: Aba[cis-Apc^2,Val^4]AVP [XI]
- anti-oxytocic potency, times less potent than the mother compound III (strips of rat uterus [1]): ~10 times
- Pressor IU/mg or pA2 (0 = no activity) [2]: 0
- pressor activity (in words) [2]: eliminated its effect on blood pressure
- Antidiuretic IU/mg [3]: 0 IU/mg

Substance: Aca[cis-Apc^2,Val^4]AVP [VIII]
- Pressor IU/mg or pA2 (0 = no activity) [2]: 0
- pressor activity (in words) [2]: eliminated its effect on blood pressure
- Antidiuretic IU/mg (200 min) [3]: < 0.5 IU/mg
- Antidiuretic IU/mg 60 min [3]: < 0.01 IU/mg

Substance: Hba[cis-Apc^2,Val^4]AVP [X]
- anti-oxytocic potency, times less potent than the mother compound III (strips of rat uterus [1]): about 4 times
- Antidiuretic IU/mg (200 min) [3]: < 0.5 IU/mg
- Antidiuretic IU/mg 60 min [3]: < 0.01 IU/mg

Substance: [Acc^2,Val^4]AVP
- Uterotonic in vitro no Mg2+ pA2 (strips of rat uterus [4]; ref Kowalczyk et al. (2004)): pA2 = 6.9
- Pressor IU/mg ([5]; ref Kowalczyk et al. (2004)): 0.9 ± 0.30 IU/mg
- Antidiuretic IU/mg (200 min) ([6]; ref Kowalczyk et al. (2004)): 23,000 IU/mg
- Antidiuretic IU/mg 60 min ([6]; ref Kowalczyk et al. (2004)): 2,300 IU/mg

Substance: [Acc^2]AVP
- Uterotonic in vitro no Mg2+ pA2 (strips of rat uterus [4]; ref Jastrzębska et al. (2003)): pA2 ~ 5.6
- Pressor IU/mg ([5]; ref Jastrzębska et al. (2003)): 56.6 IU/mg
- Antidiuretic IU/mg (200 min) ([6]; ref Jastrzębska et al. (2003)): ~9,300 IU/mg
- Antidiuretic IU/mg 60 min ([6]; ref Jastrzębska et al. (2003)): 750–900 IU/mg

Substance: [Cpa^1,Acc^2]AVP
- Uterotonic in vitro no Mg2+ pA2 (strips of rat uterus [4]; ref Jastrzębska et al. (2003)): 7.33

Substance: [Cpa^1,cis-Apc^2]AVP [VII]
- Uterotonic in vitro no Mg2+ pA2 (anti-oxytocic) (strips of rat uterus [1]; [7]): pA2 = 7.85 + 0.14
- Pressor pA2 (antagonist) [2]: pA2 ~ 6.2
- pressor activity (in words) [2]: weak and low antagonistic activity
- Antidiuretic IU/mg (200 min) [3]: 1 IU/mg
- antidiuretic activity (in words) [3]: negligible
- Antidiuretic IU/mg 60 min [3]: 0.05 IU/mg

Substance: [Cpa^1,cis-Apc^2]OT [XIV]
- Uterotonic in vitro no Mg2+ pA2 (anti-oxytocic) (strips of rat uterus [1]; [7]): pA2 = 7.97 + 0.24
- Pressor pA2 (antagonist) [2]: pA2 ~ 6.73

Substance: [Mpa^1,Acc^2]AVP
- Uterotonic in vitro no Mg2+ pA2 (strips of rat uterus [4]; ref Kowalczyk et al. (2004)): ~5.6
- Uterotonic in vitro no Mg2+ IU/mg (strips of rat uterus [4]; value in parentheses, ref Kowalczyk et al. (2004)): 0.7 IU/mg
- Pressor IU/mg ([5]; ref Kowalczyk et al. (2004)): 17.2 ± 0.8 IU/mg
- Antidiuretic IU/mg (200 min) ([6]; ref Kowalczyk et al. (2004)): 50,000 IU/mg
- Antidiuretic IU/mg 60 min ([6]; ref Kowalczyk et al. (2004)): 4,500 IU/mg

Substance: [Mpa^1,cis-Apc^2,D-Arg^8]VP [VI]
- Pressor pA2 (antagonist) [2]: pA2 ~ 7.1
- Antidiuretic IU/mg (200 min) [3]: 1,000 IU/mg
- Antidiuretic IU/mg 60 min [3]: 5 IU/mg

Substance: [Mpa^1,cis-Apc^2]OT [XIII]
- Uterotonic in vitro no Mg2+ pA2 (anti-oxytocic) (strips of rat uterus [1]; [7]): pA2 = 8.11 + 0.18
- Uterotonic in vitro no Mg2+ pA2 (anti-oxytocic) (strips of rat uterus [1]; rat uterus strips, no Mg2+, average ± SEM, n = 3–5, listed as [Mpa^1,cis-Apc^2]OT): 8.11
- Pressor pA2 (antagonist) [2]: pA2 ~ 6.0
- antidiuretic activity (in words) [3]: inactive
- Antidiuretic IU/mg [3]: 0 IU/mg

Substance: [Mpa^1]OT
- Uterotonic in vitro no Mg2+ IU/mg (strips of rat uterus [4]; ref Lebl (1987)): 803 IU/mg
- Pressor IU/mg ([5]; ref Lebl (1987)): 1.44 IU/mg
- Antidiuretic IU/mg [6]: 19 IU/mg

Substance: [cis-Apc^2,D-Arg^8]VP
- Pressor pA2 (antagonist) [2]: pA2 ~ 7.1
- Antidiuretic IU/mg (200 min) [3]: 200 IU/mg
- antidiuretic activity (in words) [3]: negligible
- antidiuretic potency relative to AVP ([3]; t1/2 level of 200 min): about 43%
- Antidiuretic IU/mg 60 min [3]: 1 IU/mg

Substance: [cis-Apc^2]OT [XII]
- Uterotonic in vitro no Mg2+ pA2 (anti-oxytocic) (strips of rat uterus [1]; [7]): pA2 = 7.89 + 0.07
- Pressor pA2 (antagonist) [2]: pA2 ~ 5.75
- pressor activity (in words) [2]: weak

Substance: arginine vasopressin (CYFQNCPRG-NH2; disulfide 1-6; UniProt P01185 20-28, looked up) [AVP]
- Uterotonic in vitro no Mg2+ IU/mg (strips of rat uterus [4]; ref Lebl (1987)): 17 IU/mg
- Pressor IU/mg ([5]; ref Lebl (1987)): 412 IU/mg
- Antidiuretic IU/mg [6]: 465 IU/mg

Substance: d[D-Tyr(Et)^2,Thr^4]OVT [Atosiban]
- Uterotonic in vitro no Mg2+ pA2 (strips of rat uterus [4]; [8]): 7.71 and 7.71 ± 0.05
- Pressor pA2 [5, 8]: pA2 = 6.14 ± 0.02
- Antidiuretic pA2 [6, 8]: pA2 = 5.9

Substance: oxytocin [OT]
- Uterotonic in vitro no Mg2+ IU/mg (strips of rat uterus [4]; ref Lebl (1987)): 450 IU/mg
- Pressor IU/mg ([5]; ref Lebl (1987)): 5 IU/mg
- Antidiuretic IU/mg [6]: 5 IU/mg

Substance: t-Bba[cis-Apc^2,Val^4]AVP [IX]
- Uterotonic in vitro no Mg2+ IU/mg (agonist) (strips of rat uterus [1]; [7]): 10.1 ± 3.8 IU/mg and 10.1 + 3.8 IU/mg
- Pressor IU/mg or pA2 (0 = no activity) [2]: 0
- pressor activity (in words) [2]: eliminated its effect on blood pressure
- Antidiuretic IU/mg (200 min) [3]: < 0.5 IU/mg
- Antidiuretic IU/mg 60 min [3]: < 0.01 IU/mg
